≈ marks a conversion by molar mass, not a printed value.
Tests used:
Assay type in all cases: functional
Staphylococcus aureus [1] = test: Antibacterial activity against Staphylococcus aureus ATCC 25923 after 18 hrs by […] in presence of human plasma; details: ATCC 25923, Plasma
How it was run: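 To gauge plasma protein binding and/or plasma instability, MIC was determined in Mueller-Hinton broth containing 50% human plasma. Linezolid served as a reference agent. Ratio compares this MIC with the MIC obtained without plasma.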

Staphylococcus aureus [2] = test: Antibacterial activity against Staphylococcus aureus ATCC 25923 after 18 hrs by NCCLS agar dilution method; details: ATCC 25923, 18 h
How it was run: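 Plain Mueller-Hinton agar, agar dilution per NCCLS, concentrations 0.12–64 µg/ml. Test agents in 80% DMSO in water, linezolid in 40% water in ethanol, vancomycin in water. Final inoculum 10^7 CFU/ml, 35 °C for 18 h. MIC = lowest concentration inhibiting visible growth.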

Moraxella catarrhalis [3] = test: Antibacterial activity against Moraxella catarrhalis ATCC 8176 after 18 hrs by NCCLS agar dilution method; details: ATCC 8176, 18 h
How it was run: (§1)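 NCCLS agar dilution on Mueller-Hinton agar with 5% sheep blood added to support growth. Drug dilutions 0.12–64 µg/ml. Test agents in 80% DMSO in water, linezolid in 40% water in ethanol. Final inoculum 10^7 CFU/ml, 18 h at 35 °C. MIC read as the lowest concentration with no visible growth.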

Streptococcus pneumoniae = test: Antibacterial activity against penicillin-resistant Streptococcus pneumoniae after 18 hrs by NCCLS agar dilution method
How it was run: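 Agar dilution was run on Mueller-Hinton agar supplemented with 5% sheep blood, with drug dilutions from 0.12 to 64 µg/ml. Test compounds were dissolved in 80% DMSO in water. Final inoculum was 10^7 CFU/ml, incubated at 35 °C for 18 h. MIC was the lowest concentration preventing visible growth.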

Haemophilus influenzae = test: Antibacterial activity against Haemophilus influenzae ATCC 49247 after 18 hrs by NCCLS agar dilution method; details: ATCC 49247, 18 h; how it was run: as §1
Escherichia coli = test: Antibacterial activity against Escherichia coli ATCC 25922 after 18 hrs by NCCLS agar dilution method; details: ATCC 25922, 18 h
How it was run: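 Agar dilution per NCCLS on Mueller-Hinton agar, drug dilutions 0.12–64 µg/ml. Linezolid dissolved in 40% water in ethanol, vancomycin in water, test agents in 80% DMSO in water. Inoculum 10^7 CFU/ml (final), incubated 35 °C for 18 h. MIC is the lowest concentration preventing visible growth.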

Enterococcus [4] = test: Antibacterial activity against vancomycin-resistant Enterococcus after 18 hrs by NCCLS agar dilution method
How it was run: (§2)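 Clinical isolates were tested by agar dilution on Mueller-Hinton agar with drug dilutions from 0.12 to 64 µg/ml. Test compounds were dissolved in 80% DMSO in water. Final inoculum was 10^7 CFU/ml, incubated at 35 °C for 18 h. MIC was the lowest concentration inhibiting visible growth.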

Enterococcus [5] = test: Antibacterial activity against vancomycin-susceptible Enterococcus after 18 hrs by NCCLS agar dilution method; how it was run: as §2
Staphylococcus [6] = test: Antibacterial activity against methicillin-susceptible coagulase-negative Staphylococcus after 18 hrs by NCCLS agar dilution method; how it was run: as §2
Staphylococcus [7] = test: Antibacterial activity against methicillin-resistant coagulase-negative Staphylococcus after 18 hrs by NCCLS agar dilution method; how it was run: as §2
Staphylococcus aureus [8] = test: Antibacterial activity against methicillin-susceptible Staphylococcus aureus after 18 hrs by NCCLS agar dilution method; how it was run: as §2
Staphylococcus aureus [9] = test: Antibacterial activity against methicillin-resistant Staphylococcus aureus after 18 hrs by NCCLS agar dilution method; how it was run: as §2
Moraxella catarrhalis [10] = test: Antibacterial activity against Moraxella catarrhalis clinical isolate 3447 after 18 hrs by NCCLS agar dilution method; details: clinical isolate 3447, 18 h; how it was run: as §1
Moraxella catarrhalis [11] = test: Antibacterial activity against Moraxella catarrhalis clinical isolate 2824 after 18 hrs by NCCLS agar dilution method; details: clinical isolate 2824, 18 h; how it was run: as §1
Moraxella catarrhalis [12] = test: Antibacterial activity against Moraxella catarrhalis clinical isolate 255 after 18 hrs by NCCLS agar dilution method; details: clinical isolate 255, 18 h; how it was run: as §1
Moraxella catarrhalis [13] = test: Antibacterial activity against Moraxella catarrhalis clinical isolate 138 after 18 hrs by NCCLS agar dilution method; details: clinical isolate 138, 18 h; how it was run: as §1
Moraxella catarrhalis [14] = test: Antibacterial activity against Moraxella catarrhalis clinical isolate 125 after 18 hrs by NCCLS agar dilution method; details: clinical isolate 125, 18 h; how it was run: as §1
Moraxella catarrhalis [15] = test: Antibacterial activity against Moraxella catarrhalis clinical isolate 112 after 18 hrs by NCCLS agar dilution method; details: clinical isolate 112, 18 h; how it was run: as §1
Moraxella catarrhalis [16] = test: Antibacterial activity against Moraxella catarrhalis clinical isolate 36 after 18 hrs by NCCLS agar dilution method; details: clinical isolate 36, 18 h; how it was run: as §1
Moraxella catarrhalis [17] = test: Antibacterial activity against Moraxella catarrhalis clinical isolate 1 after 18 hrs by NCCLS agar dilution method; details: clinical isolate 1, 18 h; how it was run: as §1

| SMILES | MIC (Staphylococcus aureus [1]) | MIC (Staphylococcus aureus [2]) | MIC (Moraxella catarrhalis [3]) | MIC (Streptococcus pneumoniae) | MIC (Haemophilus influenzae) | MIC (Escherichia coli) | MIC (Enterococcus [4]) | MIC (Enterococcus [5]) | MIC (Staphylococcus [6]) | MIC (Staphylococcus [7]) | MIC (Staphylococcus aureus [8]) | MIC (Staphylococcus aureus [9]) | MIC (Moraxella catarrhalis [10]) | MIC (Moraxella catarrhalis [11]) | MIC (Moraxella catarrhalis [12]) | MIC (Moraxella catarrhalis [13]) | MIC (Moraxella catarrhalis [14]) | MIC (Moraxella catarrhalis [15]) | MIC (Moraxella catarrhalis [16]) | MIC (Moraxella catarrhalis [17]) |
| --- | --- | --- | --- | --- | --- | --- | --- | --- | --- | --- | --- | --- | --- | --- | --- | --- | --- | --- | --- | --- |
| O=C(NCC(=O)N1CCN(c2ccc(N3C[C@H](Cn4ccnn4)OC3=O)cc2F)CC1)C1CCCO1 (some centres undefined) | 16 µg/mL | 8 µg/mL (≈ 16 µM) | 16 µg/mL (≈ 31.9 µM) | 1 µg/mL (≈ 1.99 µM) | 32 µg/mL (≈ 63.8 µM) | > 64 µg/mL | 8 µg/mL (≈ 16 µM) | 4 µg/mL (≈ 7.98 µM) | 4 µg/mL (≈ 7.98 µM) | 4 µg/mL (≈ 7.98 µM) | 4 µg/mL (≈ 7.98 µM) | 4 µg/mL (≈ 7.98 µM) | – | – | – | – | – | – | – | – |
| Cc1cn(C[C@H]2CN(c3ccc(N4CCN(C(=O)CNC(=O)C5CCCO5)CC4)c(F)c3)C(=O)O2)nn1 (some centres undefined) | 32 µg/mL | 32 µg/mL (≈ 62.1 µM) | 32 µg/mL (≈ 62.1 µM) | 0.5 µg/mL (≈ 0.97 µM) | 32 µg/mL (≈ 62.1 µM) | > 64 µg/mL | 16 µg/mL (≈ 31 µM) | 16 µg/mL (≈ 31 µM) | 16 µg/mL (≈ 31 µM) | 16 µg/mL (≈ 31 µM) | 16 µg/mL (≈ 31 µM) | 16 µg/mL (≈ 31 µM) | – | – | – | – | – | – | – | – |
| O=C(NCC(=O)N1CCN(c2ccc(N3C[C@H](Cn4ccnn4)OC3=O)cc2F)CC1)c1ccccc1 | > 64 µg/mL | 1 µg/mL (≈ 1.97 µM) | 32 µg/mL (≈ 63.1 µM) | 1 µg/mL (≈ 1.97 µM) | 32 µg/mL (≈ 63.1 µM) | > 64 µg/mL | 0.5 µg/mL (≈ 0.985 µM) | 1 µg/mL (≈ 1.97 µM) | 0.5 µg/mL (≈ 0.985 µM) | 0.5 µg/mL (≈ 0.985 µM) | 0.5 µg/mL (≈ 0.985 µM) | 0.5 µg/mL (≈ 0.985 µM) | – | – | – | – | – | – | – | – |
| Cc1cn(C[C@H]2CN(c3ccc(N4CCN(C(=O)CNC(=O)c5cccs5)CC4)c(F)c3)C(=O)O2)nn1 | 8 µg/mL | 2 µg/mL (≈ 3.79 µM) | 8 µg/mL (≈ 15.2 µM) | 0.5 µg/mL (≈ 0.948 µM) | 16 µg/mL (≈ 30.3 µM) | > 64 µg/mL | 1 µg/mL (≈ 1.9 µM) | 1 µg/mL (≈ 1.9 µM) | 1 µg/mL (≈ 1.9 µM) | 1 µg/mL (≈ 1.9 µM) | 1 µg/mL (≈ 1.9 µM) | 1 µg/mL (≈ 1.9 µM) | ≥ 8 µg/mL | 8 µg/mL (≈ 15.2 µM) | 8 µg/mL (≈ 15.2 µM) | 8 µg/mL (≈ 15.2 µM) | 8 µg/mL (≈ 15.2 µM) | 8 µg/mL (≈ 15.2 µM) | 8 µg/mL (≈ 15.2 µM) | ≥ 8 µg/mL |
| O=C(NCC(=O)N1CCN(c2ccc(N3C[C@H](Cn4ccnn4)OC3=O)cc2F)CC1)c1ccco1 | 2 µg/mL | 2 µg/mL (≈ 4.02 µM) | 16 µg/mL (≈ 32.2 µM) | 0.25 µg/mL (≈ 0.503 µM) | 16 µg/mL (≈ 32.2 µM) | > 64 µg/mL | 1 µg/mL (≈ 2.01 µM) | 1 µg/mL (≈ 2.01 µM) | 1 µg/mL (≈ 2.01 µM) | 1 µg/mL (≈ 2.01 µM) | 1 µg/mL (≈ 2.01 µM) | 1 µg/mL (≈ 2.01 µM) | – | – | – | – | – | – | – | – |
| Cc1cn(C[C@H]2CN(c3ccc(N4CCN(C(=O)CNC(=O)c5ccco5)CC4)c(F)c3)C(=O)O2)nn1 | 4 µg/mL | 2 µg/mL (≈ 3.91 µM) | 8 µg/mL (≈ 15.6 µM) | 0.5 µg/mL (≈ 0.977 µM) | 4 µg/mL (≈ 7.82 µM) | > 64 µg/mL | 2 µg/mL (≈ 3.91 µM) | 2 µg/mL (≈ 3.91 µM) | 2 µg/mL (≈ 3.91 µM) | 2 µg/mL (≈ 3.91 µM) | 2 µg/mL (≈ 3.91 µM) | 2 µg/mL (≈ 3.91 µM) | > 8 µg/mL | > 8 µg/mL | > 8 µg/mL | > 8 µg/mL | > 8 µg/mL | > 8 µg/mL | > 8 µg/mL | > 8 µg/mL |
| O=C(CNS(=O)(=O)c1cccs1)N1CCN(c2ccc(N3C[C@H](Cn4ccnn4)OC3=O)cc2F)CC1 | 32 µg/mL | 4 µg/mL (≈ 7.28 µM) | 32 µg/mL (≈ 58.2 µM) | 1 µg/mL (≈ 1.82 µM) | ≥ 64 µg/mL | > 64 µg/mL | 2 µg/mL (≈ 3.64 µM) | 2 µg/mL (≈ 3.64 µM) | 2 µg/mL (≈ 3.64 µM) | 2 µg/mL (≈ 3.64 µM) | 2 µg/mL (≈ 3.64 µM) | 2 µg/mL (≈ 3.64 µM) | – | – | – | – | – | – | – | – |
| Cc1cn(C[C@H]2CN(c3ccc(N4CCN(C(=O)CNS(=O)(=O)c5cccs5)CC4)c(F)c3)C(=O)O2)nn1 | 32 µg/mL | 16 µg/mL (≈ 28.4 µM) | 32 µg/mL (≈ 56.8 µM) | 2 µg/mL (≈ 3.55 µM) | 64 µg/mL (≈ 114 µM) | > 64 µg/mL | 8 µg/mL (≈ 14.2 µM) | 8 µg/mL (≈ 14.2 µM) | 8 µg/mL (≈ 14.2 µM) | 8 µg/mL (≈ 14.2 µM) | 8 µg/mL (≈ 14.2 µM) | 8 µg/mL (≈ 14.2 µM) | – | – | – | – | – | – | – | – |
| CC(=O)NC[C@H]1CN(c2ccc(N3CCOCC3)c(F)c2)C(=O)O1 [LINEZOLID] | – | – | 8 µg/mL (≈ 23.7 µM) | – | 8 µg/mL (≈ 23.7 µM) | > 64 µg/mL | 0.5 µg/mL (≈ 1.48 µM) | 0.5 µg/mL (≈ 1.48 µM) | 0.5 µg/mL (≈ 1.48 µM) | 0.5 µg/mL (≈ 1.48 µM) | 0.5 µg/mL (≈ 1.48 µM) | 0.5 µg/mL (≈ 1.48 µM) | 8 µg/mL (≈ 23.7 µM) | 8 µg/mL (≈ 23.7 µM) | 8 µg/mL (≈ 23.7 µM) | 8 µg/mL (≈ 23.7 µM) | 8 µg/mL (≈ 23.7 µM) | 8 µg/mL (≈ 23.7 µM) | 8 µg/mL (≈ 23.7 µM) | 8 µg/mL (≈ 23.7 µM) |
